According to paper PMC3059864 (Clinics, 2011):

Tests used:
[1] = Biodistribution by pretargeting system in Nude mice bearing PC‐3 tumor cells; design: species or system Nude mice (Balb/c); conditions: mouse, in vivo, iv, 50 ul of the mixture
PC‐3 tumor xenografts = assay: Scintigraphic imaging of tumor‐bearing mice; type: in vivo, Nude mice (Balb/c); conditions: tumor‐bearing Nude mice
Outline: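 PC-3 xenograft-bearing nude mice were pretargeted with the SA:B-MORF:biotinylated BBN analogue mixture (1:1:2) for 7 or 15 h, then given 99mTc-MAG3-cMORF intravenously. Anaesthetised mice, lying horizontally, were imaged on a gamma camera with a low-energy high-resolution collimator. Acquisition used a 20% energy window at 140 keV for 180 s. Tumour region-of-interest uptake was expressed as a percentage.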

For `CSCC[C@H](NC(=O)[C@H](CC(C)C)NC(=O)[C@H](Cc1c[nH]cn1)NC(=O)CNC(=O)[C@@H](NC(=O)[C@H](C)NC(=O)[C@H](Cc1c[nH]c2ccccc12)NC(=O)[C@H](CCC(N)=O)NC(=O)CCOCCOCCOCCOCCOCCOCCOCCOCCOCCOCCOCCOCCNC(=O)CCCC[C@@H]1SC[C@@H]2NC(=O)N[C@@H]21)C(C)C)C(N)=O` [B‐PEG‐BBN, Biotin‐dPEG‐Gln‐Trp‐Ala‐Val‐Gly‐His‐Leu‐Met‐NH2], the tissue to tissue ratio [1] was 2.45, the “ROI (region of interest) in scintigraphic images” value (PC‐3 tumor xenografts; 7 h) was 1.47% and the “ROI (region of interest) in scintigraphic images” value (PC‐3 tumor xenografts; 15 h) was 1.22%.
